Results from ChEMBL document CHEMBL4049434, “Radiolabeled Dibenzodiazepinone-Type Antagonists Give Evidence of Dualsteric Binding at the M2 Muscarinic Acetylcholine Receptor” (J Med Chem, 2017).
Activity calls are given as the source filed them. No cut-off for these calls is given here.

How the values were obtained:
[1] = molecular target: T1, Muscarinic acetylcholine receptor M2 (Homo sapiens) (UniProt P08172); assay: Agonist activity at human muscarinic acetylcholine receptor M2 expressed in HEK293 cells coexpressing HA tagged Galpha-protein qi5 assessed as induction of IP1 accumulation measured after 1 hr by HTRF assay; assay type: functional, cell-based
T1 sequence (whole entry): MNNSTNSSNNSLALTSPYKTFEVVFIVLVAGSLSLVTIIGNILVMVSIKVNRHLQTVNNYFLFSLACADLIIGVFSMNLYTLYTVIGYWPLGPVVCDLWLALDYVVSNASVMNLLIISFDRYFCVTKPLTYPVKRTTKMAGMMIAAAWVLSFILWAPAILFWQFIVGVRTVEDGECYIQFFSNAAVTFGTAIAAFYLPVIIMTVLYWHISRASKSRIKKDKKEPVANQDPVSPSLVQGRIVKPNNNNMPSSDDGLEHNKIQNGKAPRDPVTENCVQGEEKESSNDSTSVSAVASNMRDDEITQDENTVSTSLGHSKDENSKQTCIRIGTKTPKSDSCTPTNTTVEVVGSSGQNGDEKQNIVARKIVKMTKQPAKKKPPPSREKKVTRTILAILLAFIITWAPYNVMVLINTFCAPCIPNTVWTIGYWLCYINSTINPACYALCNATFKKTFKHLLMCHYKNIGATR
Procedure, shortened: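 HEK-293 transiently cotransfected with human M2R and Gαqi5-HA, seeded 24 h before assay (10000 cells/well). Compounds in stimulation buffer (1 pM–100 μM final) 1 h at 37 °C; IP1 read by HTRF (620/670 nm, excitation 330 nm) after 60 min with detection reagents at rt. Duplicate, three experiments, carbachol as reference.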

[2] = molecular target: T1, Muscarinic acetylcholine receptor M2 (Homo sapiens); assay: Binding affinity to human muscarinic acetylcholine receptor M2 expressed in CHOK9 cell homogenate after 2 hrs by liquid scintillation counting assay; conditions: tested as the 3H-labelled form
Procedure, shortened: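 CHO-hM2 cell homogenates (25–30 μg protein/well) in L15 medium with 1% BSA, 23 ± 1 °C, 2 h with tritiated dimeric radioligand. Competition used 0.5 nM radioligand; additional 0.4, 1, 2 and 4 nM in W84 experiments. […] Four-parameter logistic fits; at least three experiments in triplicate.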

[3] = molecular target: Muscarinic acetylcholine receptor M3 (Homo sapiens, UniProt P20309); assay: Displacement of [3H]NMS from human muscarinic acetylcholine receptor M3 expressed in CHOK9 cells after 3 hrs by liquid scintillation counting assay; assay type: cell-based
Chain of Muscarinic acetylcholine receptor M3 (P20309 whole entry): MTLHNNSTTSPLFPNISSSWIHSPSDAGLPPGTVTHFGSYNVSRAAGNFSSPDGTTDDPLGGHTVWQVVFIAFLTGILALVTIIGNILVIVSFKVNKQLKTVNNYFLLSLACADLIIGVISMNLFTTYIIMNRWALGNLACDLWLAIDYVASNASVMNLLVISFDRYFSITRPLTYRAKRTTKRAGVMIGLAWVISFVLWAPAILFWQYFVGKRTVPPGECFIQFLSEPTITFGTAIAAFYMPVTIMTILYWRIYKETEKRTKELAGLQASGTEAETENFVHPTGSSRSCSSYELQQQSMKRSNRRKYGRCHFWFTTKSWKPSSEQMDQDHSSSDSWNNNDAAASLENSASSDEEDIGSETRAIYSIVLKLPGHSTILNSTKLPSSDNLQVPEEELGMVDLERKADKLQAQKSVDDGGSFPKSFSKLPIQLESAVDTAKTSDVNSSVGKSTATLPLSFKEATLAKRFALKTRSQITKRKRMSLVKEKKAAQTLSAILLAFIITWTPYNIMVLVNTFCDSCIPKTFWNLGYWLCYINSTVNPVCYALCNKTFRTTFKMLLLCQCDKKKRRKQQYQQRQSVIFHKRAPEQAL

[4] = molecular target: T1, Muscarinic acetylcholine receptor M2 (Homo sapiens); assay: (§1) Competitive antagonist activity at human muscarinic acetylcholine receptor M2 expressed in HEK293 cells coexpressing HA tagged Galpha-protein qi5 assessed as inhibition of 0.1 uM carbachol-induced IP1 accumulation preincubated for 30 mins followed by carbachol addition measured after 1 hr by HTRF assay; assay type: functional, cell-based
Procedure, shortened: (§2)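 HEK-293 transiently cotransfected with human M2R and Gαqi5-HA. Cells preincubated 30 min with antagonist, then carbachol added (final 0.1, 0.3, 1 or 10 μM), 1 h at 37 °C. IP1 detected by HTRF (620/670 nm emission, 330 nm excitation). At least four independent experiments, each in duplicate.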

[5] = molecular target: T2, Muscarinic acetylcholine receptor M2 (Homo sapiens, UniProt P08172); assay: as §1; assay type: functional, cell-based; procedure, shortened: as §2
T2 sequence (P08172 whole entry): T1 sequence (whole entry)

[6] = molecular target: T1, Muscarinic acetylcholine receptor M2 (Homo sapiens); assay: Binding affinity to human muscarinic acetylcholine receptor M2 expressed in live adherent CHOK9 cells at Kd in presence of 500-fold excess atropine after 2 hrs by liquid scintillation counting assay relative to control; assay type: cell-based; conditions: tested as the 3H-labelled form
Procedure, shortened: (§3)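 Live adherent CHO-hM2 cells in L15 medium with 1% BSA, 23 ± 1 °C, 2 h incubation. Competition at 2 nM radioligand; additional 4, 8, 15 and 30 nM in W84 experiments. […] Saturation data fitted one-site; competition by four-parameter logistic fits; at least three experiments in triplicate.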

[7] = Chemical stability of the compound in PBS buffer at pH 7.4 after 48 hrs by HPLC analysis; assay type: physicochemical; conditions: pH 7.4, 48 h
Procedure, shortened: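 Compound at 100 μM final (from 10 mM stock) in PBS pH 7.4 at 22 ± 1 °C; samples taken at 0, 24 and 48 h, mixed with acetonitrile/1% aq TFA 2:8, analysed by RP-HPLC at 220 nm.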

[8] = molecular target: T1, Muscarinic acetylcholine receptor M2 (Homo sapiens); assay: Binding affinity to human muscarinic acetylcholine receptor M2 expressed in live adherent CHOK9 cells after 2 hrs by liquid scintillation counting assay; assay type: cell-based; conditions: tested as the 3H-labelled form; procedure, shortened: as §3
[9] = molecular target: T2, Muscarinic acetylcholine receptor M2; assay: Displacement of [3H]UNSW-MK259 from human muscarinic acetylcholine receptor M2 expressed in CHOK9 cells after 3 hrs by liquid scintillation counting assay; assay type: cell-based
[10] = molecular target: T3, Muscarinic acetylcholine receptor M4 (Homo sapiens, UniProt P08173); assay: Displacement of [3H]NMS from human muscarinic acetylcholine receptor M4 expressed in CHOK9 cells after 3 hrs by liquid scintillation counting assay; assay type: cell-based
T3 sequence (P08173 whole entry): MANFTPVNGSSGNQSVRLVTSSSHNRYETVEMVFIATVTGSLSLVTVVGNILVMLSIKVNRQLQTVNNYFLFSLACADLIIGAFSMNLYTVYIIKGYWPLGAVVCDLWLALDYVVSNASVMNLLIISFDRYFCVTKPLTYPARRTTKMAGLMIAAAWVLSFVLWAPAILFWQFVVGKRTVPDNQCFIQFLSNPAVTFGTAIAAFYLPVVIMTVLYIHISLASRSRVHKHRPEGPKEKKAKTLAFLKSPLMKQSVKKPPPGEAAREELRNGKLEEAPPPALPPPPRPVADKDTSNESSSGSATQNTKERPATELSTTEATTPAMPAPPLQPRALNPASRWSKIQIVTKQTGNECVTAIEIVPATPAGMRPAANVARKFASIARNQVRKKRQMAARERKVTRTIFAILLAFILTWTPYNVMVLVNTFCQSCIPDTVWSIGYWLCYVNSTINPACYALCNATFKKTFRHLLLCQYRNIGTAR

[11] = molecular target: T1, Muscarinic acetylcholine receptor M2 (Homo sapiens); assay: Binding affinity to human muscarinic acetylcholine receptor M2 expressed in CHOK9 cells assessed as association rate constant incubated up to 140 mins by liquid scintillation counting assay; assay type: cell-based; conditions: tested as the 3H-labelled form
[12] = molecular target: T1, Muscarinic acetylcholine receptor M2 (Homo sapiens); assay: Binding affinity to human muscarinic acetylcholine receptor M2 expressed in CHOK9 cells assessed as dissociation rate constant after 105 mins by liquid scintillation counting assay; assay type: cell-based; conditions: tested as the 3H-labelled form
[13] = molecular target: T1, Muscarinic acetylcholine receptor M2 (Homo sapiens); assay: as §1, with “10” for “0.1”; assay type: functional, cell-based; procedure, shortened: as §2
[14] = molecular target: T2, Muscarinic acetylcholine receptor M2; assay: as §1, with “10” for “0.1”; assay type: functional, cell-based; procedure, shortened: as §2
[15] = molecular target: T1, Muscarinic acetylcholine receptor M2 (Homo sapiens); assay: Antagonist activity at human muscarinic acetylcholine receptor M2 expressed in HEK293 cells coexpressing HA tagged Galpha-protein qi5 assessed as inhibition of 0.3 uM carbachol-induced IP1 accumulation preincubated for 30 mins followed by carbachol addition measured after 1 hr by HTRF assay; assay type: functional, cell-based; procedure, shortened: as §2

Activity [1]: inactive
Bmax (disintegrations/minute) [2]: 620
Ki [3]: 0.0155 µM
inhibition [4]: Dose-dependent effect
IC50 [5]: 0.0166 µM
Activity [6]: > 60%
Stability [7]: Stable
Bmax (disintegrations/minute) [8]: 1200
Ki [9]: 0.000107 µM
Ki [10]: 0.000468 µM
K [11]: 933000 M⁻¹ s⁻¹
K [12]: 0.011 min⁻¹
inhibition [13]: Dose-dependent effect
IC50 [14]: 0.263 µM
inhibition [15]: Dose-dependent effect
pKb [15]: 7.36
SMILES: CCC(=O)NCc1cc(C(=O)NCCNC(=O)CCc2cn(CCCCC3CCN(CC(=O)N4c5ccccc5NC(=O)c5ccccc54)CC3)cn2)cc(C(=O)NCCNC(=O)CCc2cn(CCCCC3CCN(CC(=O)N4c5ccccc5NC(=O)c5ccccc54)CC3)cn2)c1.O=C(O)C(F)(F)F.O=C(O)C(F)(F)F.O=C(O)C(F)(F)F.O=C(O)C(F)(F)F
